Published values of several laboratories.
Compare with care: the assays were run in different laboratories.
Target: Interleukin-1 receptor-associated kinase 4 (IRAK4, Homo sapiens, UniProt Q9NWZ3)

Structure (SMILES)	assay	conditions	endpoint	value
CC(C)(C)c1nc(-c2cccc(NS(=O)(=O)c3c(F)cccc3F)c2F)c(-c2ccnc(N)n2)s1	enzyme activity, inhibitor, radiometric	1 µM	remaining activity	103%
Cn1c(=O)n(-c2ccc(C(C)(C)C#N)cc2)c2c3cc(-c4cnc5ccccc5c4)ccc3ncc21	enzyme activity, inhibitor	10 µM	remaining activity	78%
CCCS(=O)(=O)Nc1ccc(F)c(C(=O)c2c[nH]c3ncc(-c4ccc(Cl)cc4)cc23)c1F	enzyme activity, inhibitor	1 µM	inhibition	< 10%
COc1cc(/C=C/C(=O)CC(=O)/C=C/c2ccc(O)c(OC)c2)ccc1O	enzyme activity, inhibitor	1 µM	activity vs control	71%
CO[C@@H](C)c1c(Nc2ccc([C@H](N(C)C(=O)C3CCS(=O)(=O)CC3)C(F)(F)F)cc2)cnc2cc(Cl)nn12	cell-free assay, competition with immobilised ligand	1 µM	remaining binding	88%
CN(C)C1CCN(CC#Cc2nn(C3CCCC3)c3nc(NCc4ccccc4)ncc23)C1 (stereo not shown)	enzyme activity, inhibitor, FRET	0.1 µM	inhibition	0%
FC(F)c1nc2ccccc2n1-c1nc(N2CCOCC2)nc(N2CCOCC2)n1	enzyme activity, inhibitor	10 µM	remaining activity	102%
Cc1cc(C)c(-n2ccn3nc(-c4cccnc4)cc23)cc1NC(=O)c1cc(C#N)cc(S(F)(F)(F)(F)F)c1	cell-free assay, competition with immobilised ligand	0.1 µM	remaining binding	100%
O=C(CSc1nc2nccnc2c(=O)n1CCc1ccccc1)Nc1nccs1	enzyme activity, inhibitor	10 µM	inhibition	10%
COc1cc2ncnc(Nc3ccc(Oc4ccccc4)c(C)c3C)c2cc1OC	enzyme activity, inhibitor	1 µM	inhibition	-4%
Cc1cnc(NC2CCOCC2)nc1-n1cnc(C(=O)NC(CN)c2cc(F)cc(Cl)c2)c1 (stereo not shown)	enzyme activity, inhibitor, radiometric	1 µM	remaining activity	104%
COc1cc2nccc(Oc3ccc(NC(=O)c4c5n(n(-c6ccc(F)cc6)c4=O)CCCC5)cc3)c2cc1OC	enzyme activity, inhibitor	0.1 µM	inhibition	-19%
CCN(CC)CCNC(=O)c1c(C)[nH]c(/C=C2\C(=O)Nc3ccc(F)cc32)c1C	enzyme activity, inhibitor	10 µM	inhibition	89%
C=CC(=O)Nc1cc(Nc2nccc(Nc3cc(Cl)c(F)cc3C(C)(C)O)n2)c(OC)cc1N1CC[C@@H](N(C)C)C1	enzyme activity, inhibitor	1 µM	inhibition	24%
Oc1cccc(-c2nc(N3CCOCC3)c3oc4ncccc4c3n2)c1	cell-free assay	0.5 µM	remaining signal	104%
Cc1cc(NC(=O)c2cccc3cc(-c4cccc5[nH]nc(N)c45)ccc23)ccc1F	enzyme activity, inhibitor	0.1 µM	activity vs control	99%

Structure (SMILES)	assay	conditions	endpoint	value
Cc1ccc(C(=O)NCc2ccsc2)cc1C#Cc1cn(C(C)C)c2ncnc(N)c12	enzyme activity, inhibitor	1 µM	activity vs control	88%
FC(F)(F)Oc1cccc(-c2cnc3ccc(-c4ccncc4)nn23)c1	enzyme activity, inhibitor, radiometric	5 µM	activity vs control	10%
COc1cc(Cl)c(C(=O)N[C@@H](CN[C@H]2CC[C@@H](N)CC2)Cc2ccc(C#N)cc2)cc1-c1ccc(CN[C@H](C)c2ccc(C)cc2)o1	enzyme activity, inhibitor	1 µM	remaining activity	89%
N#Cc1ccc(Nc2ccc3[nH]c(=O)[nH]c3c2)c(Cl)c1	cell-free assay, competition with immobilised ligand	1 µM	remaining binding	100%
F[C@@H]1CCN(c2nccc(-c3cnn4ncccc34)n2)C1	binding	1 µM	remaining binding	100%
CCc1ccccc1C(=O)Nc1n[nH]c2c(C)c(F)c(C3C(C#N)=C(C)N(C)C(C)=C3C#N)cc12	cell-free assay, competition with immobilised ligand	1 µM	remaining binding	100%
CN1CC(Oc2cnc(C#N)cc2-c2ccn3nc(NC(=O)C4CC4)cc3c2)C1	enzyme activity, inhibitor	1 µM	inhibition	1%
CC(=O)Nc1c(C(C)=O)c(=O)n(C)c2nc(-c3ccc(Cl)cc3Cl)c(-c3ccc(Cl)cc3)cc12	cell-free assay, competition with immobilised ligand	1 µM	remaining binding	100%
O=C1NC(=O)c2cc(Nc3ccc(F)cc3)c(Nc3ccc(F)cc3)cc21	cell-free assay	0.5 µM	remaining signal	98.1%
CS(=O)(=O)N1CCCC(NC(=O)[C@H](CCC2CCCCC2)NC(=O)c2ccc(CNC(=O)c3cnc4ccccn34)cc2)C1 (stereo partly shown)	cell-free assay, competition with immobilised ligand	0.1 µM	remaining binding	100%
Cc1sc(C(=O)NC2COC2)cc1-n1cc(NC(=O)Nc2c(F)cccc2Cl)cn1	enzyme activity, inhibitor	10 µM	remaining activity	103%
CNC(=O)c1ccc(Nc2ncc(C(F)(F)F)c(NCc3nccnc3N(C)S(C)(=O)=O)n2)cc1	cell-free assay, competition with immobilised ligand	0.1 µM	remaining binding	92%
CNC(=O)c1cc(Oc2ccc(NC(=O)Nc3ccc(Cl)c(C(F)(F)F)c3)cc2)ccn1	cell-free assay	0.5 µM	remaining signal	99.6%
Cc1nccc(COC(=O)N2C[C@@H]3[C@@H](CNC(=O)c4ccc5[nH]nnc5c4)[C@@H]3C2)n1	cell-free assay, competition with immobilised ligand	1 µM	remaining binding	87%
O=C1Nc2ccc(Cl)cc2C1=Cc1cc(Cl)c(O)c(Cl)c1	cell-free assay	0.5 µM	remaining signal	101%
